# Experimental data as given in publication PMC6005736 (Leukemia & lymphoma, 2017).
# Entries after “also recorded” stand apart in the source; their conditions may differ.
# How the values were obtained:
# [1] = target: Runt domain - CBFβ interaction (Homo sapiens, UniProt Q01196); experiment: FRET assay of Cerulean-Runt domain and Venus-CBFβ binding
# Outline: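 Purified Cerulean-Runt domain and Venus-CBFβ fusion proteins were used in a competition FRET format. Test compounds displace CBFβ binding to the Runt domain. Initial screening of compounds was at 200 µM.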
# [2] = system: CBFβ-Runx; conditions: ref [44]; cited from earlier work
# [3] = system: t(8;21) positive human AML samples; experiment: CFU-C assay, primary human t; assay type: cell-based; conditions: five samples, methylcellulose, colonies counted 14 days after plating
# Outline: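 Primary AML specimens (pheresis or bone marrow mononuclear cells) were plated in methylcellulose with various test compound concentrations. Colonies were scored 14 days after plating. Triplicate cultures per concentration, two experiments. Significance versus DMSO by one-way ANOVA with Dunnett's multiple-comparison test.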
# [4] = system: normal bone marrow mononuclear cells (BM-MNCs); experiment: CFU-C assay, normal human bone marrow mononuclear cells; assay type: cell-based; conditions: methylcellulose, colonies counted 14 days after plating
# [5] = system: 720 T-ALL cells; experiment: qPCR gene expression in 720 T-ALL cells; assay type: cell-based, mouse; conditions: 720 T-ALL cells treated for 16 hours
# Outline: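 720 T-ALL cells were exposed to test compound for 16 h and transcript levels quantified by qPCR relative to DMSO-treated cells. Triplicate means ± SD, two experiments. One-way ANOVA with Dunnett's comparison against DMSO.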
# [6] = system: 8946 T-ALL cell line; experiment: MTT cell viability assay, 8946; assay type: cell-based, murine; conditions: 48 hours
# Outline: (§1)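 Leukemia cell lines were treated with test compound, with DMSO vehicle and staurosporine positive-control arms, and viability was read by MTT. Mean of triplicates ± SD, two independent experiments. One-way ANOVA excluding staurosporine, then Dunnett's test against DMSO-treated cells (P ≤ 0.05).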
# [7] = system: 720 T-ALL cell line; experiment: MTT cell viability assay, 720 T-ALL; assay type: cell-based, mouse; conditions: 48 hours
# Outline: as §1
# [8] = system: Kasumi-1 cells; experiment: MTT cell viability assay, Kasumi-1; assay type: cell-based, human; conditions: 48 hours in culture
# Outline: as §1
# [9] = system: Kasumi-1 cells; experiment: DAPI flow cytometry of dead/live Kasumi-1 cells; assay type: cell-based, human; conditions: 48 hours in culture
# [10] = system: normal mouse bone marrow cells; experiment: CFU-C assay, normal mouse bone marrow cells; assay type: cell-based; conditions: methylcellulose, colonies counted 7 days after plating
# [11] = system: hematopoietic stem and progenitor cell (HSPC) formation in zebrafish embryos; experiment: HSPC formation in zebrafish embryos; assay type: in vivo
# [12] = system: Cerulean-Runt domain; experiment: Saturation transfer difference; assay type: binding; conditions: STD NMR
# [13] = system: AML1-ETO9a + NRas^G12D AML cells; experiment: CFU-C assay, murine AML1-ETO9a + NRasG12D AML cells; assay type: cell-based, mouse; conditions: methylcellulose, colonies counted 7 days after plating
# Outline: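 Leukemic cells came from a secondary recipient of spleen cells. The primary recipient had received fetal liver cells transduced with AML1-ETO9a and NRasG12D retroviruses. 20,000 cells were plated in methylcellulose with various test compound concentrations (DMSO final 0.2%). Colonies were counted at day 7. Triplicates per concentration, two experiments, SD. One-way ANOVA with Dunnett's test versus DMSO.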
# [14] = system: Jurkat; experiment: MTT cell viability assay, Jurkat; assay type: cell-based, human; conditions: 48 hours
# Outline: as §1
# Chain of Runt domain - CBFβ interaction (Q01196 50-178 limits assumed): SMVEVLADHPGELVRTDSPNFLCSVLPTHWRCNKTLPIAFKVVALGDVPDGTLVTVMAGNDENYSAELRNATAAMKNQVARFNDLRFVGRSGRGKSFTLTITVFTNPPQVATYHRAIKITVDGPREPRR
compound,measurement,setting,value
"Sc1nnc(-c2ccccc2)s1 [4b, 5-phenyl-1,3,4-thiadiazole-2(3H)-thione]",IC50,[1],11 ± 1.3 µM
"CSc1nnc(-c2ccccc2F)s1 [6a, 2-(2-fluorophenyl)-5-(methylthio)-1,3,4-thiadiazole]",activity in the FRET assay,[1]; Cerulean-Runt domain and Venus-CBFβ at 100 nM,complete loss of activity
O=C1CN=C(c2ccc[nH]2)c2cc(Cl)ccc2N1 [Ro5-3335],inhibitor of CBFβ-Runx,[2],inhibitor of CBFβ-Runx
S=c1[nH]nc(-c2ccc(-c3cccc(Cl)c3)o2)s1 [AI-8–45],colony numbers of t(8;21) positive human AML samples,[3],significantly reduced the colony numbers
same,colony numbers of normal bone marrow mononuclear cells,[4],but not that of normal bone marrow mononuclear cells
same,"expression of Deptor, Cdkn1a, Dhcr24, Cebpa, Csf1r (qPCR)",[5],affected
same,growth of 8946 T-ALL cells (MTT),[6],significantly reduced the growth; also recorded: inhibit proliferation
same,growth of 720 T-ALL cells (MTT),[7],significantly reduced the growth; also recorded: inhibit proliferation
same,growth of Kasumi-1 cells (MTT),[8],significantly reduced the growth; also recorded: inhibit proliferation
same,percentage of DAPI-positive dead cells,[9],statistically significant and dose-dependent increase
same,colony formation by normal mouse bone marrow cells,[10],Neither AI-8–45 nor AI-9–54 had any effect
same,Flk1:dsRed+Myb:Gfp+ HSPCs in the VDA at 36 hpf,"[11]; Tg(kdrl:dsred;cmyb:egfp) embryos, 2.5 µM, 12 to 36 hpf, flow cytometry",decreased
same,number of CD41:Gfp+ HSPCs in the CHT at 48 hpf,"[11]; Tg(−6.0itga2b:egfp) embryos, treated 18 to 48 hpf, compared to AI-7–54 treated controls",decreased
same,saturation transfer effect / binding to Runt domain,[12],in close contact with the protein
same,colony formation of AML1-ETO9a + NRasG12D AML cells,[13],significantly reduced colony formation
same,growth of Jurkat cells (MTT),[14],significantly reduced the growth; also recorded: inhibit proliferation
